Measured values: ChEMBL document CHEMBL3621107, “Ring fusion strategy for synthesis and lead optimization of sulfur-substituted anthra[1,2-c][1,2,5]thiadiazole-6,11-dione derivatives as promising scaffold of antitumor agents” (Eur J Med Chem, 2015)

How the values were obtained:
Assay type in all cases: functional
MOLT-4 = assay: Cytotoxicity against human MOLT4 cells after 48 hrs by SRB assay; details: MOLT-4, 48 h
Outline: (§1)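 Second-stage NCI-60 panel run by the NCI Developmental Therapeutics Program, covering nine tumour subpanels. Five concentrations were tested: 0.01, 0.1, 1, 10 and 100 μM. Percentage growth at each level was plotted against log10 drug concentration. GI50, TGI and LC50 were read from these dose-response curves. Subpanel MID values were divided into the full-panel MID to give selectivity ratios.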

SR = assay: Cytotoxicity against human SR cells after 48 hrs by SRB assay
Outline: (§2)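 NCI-60 five-dose study run by NCI DTP at 0.01, 0.1, 1, 10 and 100 µM. Percentage growth at each level was plotted against log10 concentration for each line, and GI50, TGI and LC50 were read from the dose-response curves.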

A549 = assay: Cytotoxicity against human A549 cells after 48 hrs by SRB assay; details: A549, 48 h
Outline: (§3)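 NCI-60 human tumour cell panel screen, second stage, run by the NCI Developmental Therapeutics Program. Compounds were tested at five concentrations (0.01, 0.1, 1, 10 and 100 μM). Percentage growth was plotted against log10 concentration for each cell line. GI50, TGI and LC50 were taken from these dose-response curves.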

HOP-62 = assay: Cytotoxicity against human HOP62 cells after 48 hrs by SRB assay; details: HOP-62, 48 h; outline: as §3
NCI-H226 = assay: Cytotoxicity against human NCI-H226 cells after 48 hrs by SRB assay; details: NCI-H226, 48 h; outline: as §1
NCI-H522 = assay: Cytotoxicity against human NCI-H522 cells after 48 hrs by SRB assay; details: NCI-H522, 48 h; outline: as §1
HCC 2998 = assay: Cytotoxicity against human HCC2998 cells after 48 hrs by SRB assay; details: HCC 2998, 48 h; outline: as §3
HT-29 = assay: Cytotoxicity against human HT-29 cells after 48 hrs by SRB assay; details: HT-29, 48 h; outline: as §3
KM12 = assay: Cytotoxicity against human KM12 cells after 48 hrs by SRB assay; details: KM12, 48 h; outline: as §3
SW-620 = assay: Cytotoxicity against human SW620 cells after 48 hrs by SRB assay; details: SW-620, 48 h; outline: as §2
SF-295 = assay: Cytotoxicity against human SF295 cells after 48 hrs by SRB assay; details: SF-295, 48 h; outline: as §1
SF-539 = assay: Cytotoxicity against human SF539 cells after 48 hrs by SRB assay; details: SF-539, 48 h; outline: as §1
SNB-75 = assay: Cytotoxicity against human SNB75 cells after 48 hrs by SRB assay; details: SNB-75, 48 h; outline: as §2
U-251 = assay: Cytotoxicity against human U251 cells after 48 hrs by SRB assay; details: U-251, 48 h; outline: as §2
Malme-3M = assay: Cytotoxicity against human MALME-3M cells after 48 hrs by SRB assay; outline: as §3
UACC-257 = assay: Cytotoxicity against human UACC257 cells after 48 hrs by SRB assay; details: UACC-257, 48 h; outline: as §2
UACC-62 = assay: Cytotoxicity against human UACC62 cells after 48 hrs by SRB assay; details: UACC-62, 48 h; outline: as §2
OVCAR-3 = assay: Cytotoxicity against human OVCAR3 cells after 48 hrs by SRB assay; details: OVCAR-3, 48 h; for CC50: read-out: LC50 (the source's name); outline: as §1
OVCAR-4 = assay: Cytotoxicity against human OVCAR4 cells after 48 hrs by SRB assay; details: OVCAR-4, 48 h; outline: as §1
OVCAR-5 = assay: Cytotoxicity against human OVCAR5 cells after 48 hrs by SRB assay; details: OVCAR-5, 48 h; outline: as §1
NCI/ADR-RES = assay: Cytotoxicity against human NCI/ADR-RES cells after 48 hrs by SRB assay; outline: as §1
786-0 = assay: Cytotoxicity against human 786-0 cells after 48 hrs by SRB assay; details: 786-0, 48 h; outline: as §3
SN12C = assay: Cytotoxicity against human SN12C cells after 48 hrs by SRB assay; details: for CC50: read-out: LC50 (the source's name); outline: as §1
UO-31 = assay: Cytotoxicity against human UO31 cells after 48 hrs by SRB assay; details: UO-31, 48 h; outline: as §2
DU-145 = assay: Cytotoxicity against human DU145 cells after 48 hrs by SRB assay; details: DU-145, 48 h; outline: as §3
T47D = assay: Cytotoxicity against human T47D cells after 48 hrs by SRB assay; outline: as §2
[1] = Cytotoxicity against human leukemia cells assessed as growth inhibition after 48 hrs by SRB assay; details: Leukemia cell
Outline: (§4)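 Values come from the NCI-60 five-dose panel (0.01–100 µM). The subpanel MID is the mean GI50 over the lines of that tumour subpanel. The selectivity ratio is the full-panel MID divided by the subpanel MID; 3–6 is rated moderate and >6 high.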

[2] = Cytotoxicity against human melanoma cells assessed as growth inhibition after 48 hrs by SRB assay; details: Melanoma cell; outline: as §4
[3] = Cytotoxicity against human renal cancer cells assessed as growth inhibition after 48 hrs by SRB assay; details: Cancer cell lines; outline: as §4
[4] = Cytotoxicity against human breast cancer cells assessed as growth inhibition after 48 hrs by SRB assay; details: Cancer cell lines; outline: as §4
[5] = Cytotoxicity against human EKVX cells after 48 hrs by SRB assay; outline: as §3

## CC(C)Sc1cc2c(c3nsnc13)C(=O)c1ccccc1C2=O
MOLT-4
  GI50: 0.18 µM
  LC50: > 100 µM
  TGI: 0.49 µM
SR
  GI50: 0.31 µM
  LC50: 7.46 µM
  TGI: 1.19 µM
A549
  GI50: 2.43 µM
  LC50 (concentration killing 50% of cells): 51.4 µM
  TGI: 7.94 µM
HOP-62
  GI50: 2.1 µM
  LC50: 24.2 µM
  TGI: 6.53 µM
NCI-H226
  GI50: 1.83 µM
  LC50 (concentration killing 50% of starting cells): 14.6 µM
  TGI: 4.64 µM
NCI-H522
  GI50: 2.38 µM
  LC50 (concentration giving 50% net cell kill): 9.96 µM
  TGI: 4.87 µM
HCC 2998
  GI50: 3.46 µM
  LC50: 34.9 µM
  TGI: 11.1 µM
HT-29
  GI50: 12.2 µM
  LC50: 92.7 µM
  TGI: 33.6 µM
KM12
  GI50: 3.19 µM
  LC50 (concentration killing 50% of cells): 41.1 µM
  TGI: 11.3 µM
SW-620
  GI50: 0.43 µM
  LC50 (50% lethal concentration): 11.7 µM
  TGI: 2.21 µM
SF-295
  GI50: 1.88 µM
  LC50: 9.83 µM
  TGI: 4.3 µM
SF-539
  GI50: 1.73 µM
  LC50: 7.14 µM
  TGI: 3.51 µM
SNB-75
  GI50: 0.52 µM
  LC50 (concentration killing 50% of cells): 23.9 µM
  TGI: 3.95 µM
U-251
  GI50: 1.48 µM
  LC50: 6.75 µM
  TGI: 3.16 µM
Malme-3M
  GI50: 1.12 µM
  LC50: 5.03 µM
  TGI: 2.38 µM
UACC-257
  GI50: 0.57 µM
  LC50: 4.47 µM
  TGI: 1.88 µM
UACC-62
  GI50: 1.35 µM
  LC50: 5.26 µM
  TGI: 2.67 µM
OVCAR-3
  GI50: 0.25 µM
  TGI: 0.638 µM
  CC50: 2.98 µM
OVCAR-4
  GI50: 0.36 µM
  LC50: 3.67 µM
  TGI: 1.34 µM
OVCAR-5
  GI50: 2.07 µM
  LC50: 7.94 µM
  TGI: 4.05 µM
NCI/ADR-RES
  GI50: 0.52 µM
  LC50 (concentration killing 50% of cells): > 100 µM
  TGI: 3.2 µM
786-0
  GI50: 2.75 µM
  LC50 (concentration killing 50% of cells): 34.9 µM
  TGI: 8.14 µM
SN12C
  GI50: 0.66 µM
  TGI: 2.41 µM
  CC50: 7.09 µM
UO-31
  GI50: 1.16 µM
  LC50: 11.9 µM
  TGI: 3.56 µM
DU-145
  GI50: 1.45 µM
  LC50: 26.4 µM
  TGI: 6.64 µM
T47D
  GI50: 0.38 µM
  LC50 (concentration killing 50% of cells): 9.11 µM
  TGI: 2.15 µM
[1]
  GI50: 0.25 µM
[2]
  GI50: 1.12 µM
[3]
  GI50: 1.58 µM
[4]
  GI50: 1.09 µM

## O=C1c2ccccc2C(=O)c2c1cc(Sc1ccccc1Br)c1nsnc21
MOLT-4
  GI50: 7.21 µM
  LC50: > 50 µM
  TGI: 41.2 µM
SR
  GI50: 17 µM
  LC50: > 50 µM
  TGI: > 50 µM
A549
  GI50: > 50 µM
  LC50 (concentration killing 50% of cells): > 50 µM
  TGI: > 50 µM
[5]
  GI50: > 50 µM
  LC50: > 50 µM
  TGI: > 50 µM
HOP-62
  GI50: 13.3 µM
  LC50: > 50 µM
  TGI: 30.4 µM
NCI-H226
  GI50: 19.4 µM
  LC50 (concentration killing 50% of starting cells): > 50 µM
  TGI: > 50 µM
NCI-H522
  GI50: 14.9 µM
  LC50 (concentration giving 50% net cell kill): > 50 µM
  TGI: > 50 µM
HCC 2998
  GI50: > 50 µM
  LC50: > 50 µM
  TGI: > 50 µM
HT-29
  GI50: > 50 µM
  LC50: > 50 µM
  TGI: > 50 µM
KM12
  GI50: 41.9 µM
  LC50 (concentration killing 50% of cells): > 50 µM
  TGI: > 50 µM
SW-620
  GI50: 23.6 µM
  LC50 (50% lethal concentration): > 50 µM
  TGI: > 50 µM
SF-295
  GI50: 40.6 µM
  LC50: > 50 µM
  TGI: > 50 µM
SF-539
  GI50: 10.3 µM
  LC50: 40.5 µM
  TGI: 20.5 µM
SNB-75
  GI50: 14.9 µM
  LC50 (concentration killing 50% of cells): > 50 µM
  TGI: > 50 µM
U-251
  GI50: 10.9 µM
  LC50: > 50 µM
  TGI: 31.7 µM
Malme-3M
  GI50: 16.8 µM
  LC50: > 50 µM
  TGI: 40.2 µM
UACC-257
  GI50: 8.56 µM
  LC50: > 50 µM
  TGI: 20.9 µM
UACC-62
  GI50: 12 µM
  LC50: > 50 µM
  TGI: 40.8 µM
OVCAR-3
  GI50: 10.2 µM
  TGI: 22.8 µM
  CC50: > 50 µM
OVCAR-4
  GI50: 2.78 µM
  LC50: 30.1 µM
  TGI: 10.1 µM
OVCAR-5
  GI50: 3.44 µM
  LC50: > 50 µM
  TGI: > 50 µM
NCI/ADR-RES
  GI50: 10.4 µM
  LC50 (concentration killing 50% of cells): > 50 µM
  TGI: 36.9 µM
786-0
  GI50: 11.2 µM
  LC50 (concentration killing 50% of cells): > 50 µM
  TGI: 29.7 µM
SN12C
  GI50: 10.5 µM
  TGI: 39.7 µM
  CC50: > 50 µM
UO-31
  GI50: 14.9 µM
  LC50: > 50 µM
  TGI: > 50 µM
DU-145
  GI50: 21.5 µM
  LC50: > 50 µM
  TGI: > 50 µM
T47D
  GI50: 3.7 µM
  LC50 (concentration killing 50% of cells): > 50 µM
  TGI: 18.3 µM
[1]
  GI50: 12.8 µM
[2]
  GI50: 12.9 µM
[3]
  GI50: 14.5 µM
[4]
  GI50: 9.62 µM
